Screens: PubChem, Broad Institute
Most compounds without a hit are left out; they make up all but 1.5% or so of the library.
RAD52 anneal inh: blocks human RAD52 DNA annealing; P43351; recombinant RAD52 DNA annealing, FRET fluorescence; inhibition, % at 18.7 µM; actives 0.46% (n = 360,000); AID 651710;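 active means every replicate showing at least 50% inhibition; inconclusive means mean inhibition at least 50% but not in every replicate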
Target sequence (P43351 whole entry, looked up): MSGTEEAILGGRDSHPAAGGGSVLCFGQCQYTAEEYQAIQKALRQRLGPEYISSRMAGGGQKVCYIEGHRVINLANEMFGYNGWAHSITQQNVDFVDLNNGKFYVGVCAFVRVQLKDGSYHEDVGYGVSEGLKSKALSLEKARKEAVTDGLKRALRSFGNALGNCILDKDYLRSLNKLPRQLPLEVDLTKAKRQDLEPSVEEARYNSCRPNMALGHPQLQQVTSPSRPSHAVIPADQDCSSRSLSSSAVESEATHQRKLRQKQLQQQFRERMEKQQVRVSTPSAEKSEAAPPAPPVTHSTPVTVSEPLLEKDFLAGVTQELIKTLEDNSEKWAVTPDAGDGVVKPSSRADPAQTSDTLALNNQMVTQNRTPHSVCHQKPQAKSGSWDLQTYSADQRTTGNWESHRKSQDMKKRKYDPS
S100A4 MyoIIA: S100A4-myosin IIA interaction inhibition. S100A4/TAMRA-MyoIIA peptide fluorescence polarization. P26447. actives 0.14% (n = 360,000). inhibition, % at 10.7 µM. AID 652163;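 active means mean inhibition of at least 70% across replicates, with every replicate also reaching that level; inconclusive means mean inhibition reaches 70% but some replicates fall short; inactive means mean inhibition below 70%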
Target sequence (P26447 whole entry, looked up): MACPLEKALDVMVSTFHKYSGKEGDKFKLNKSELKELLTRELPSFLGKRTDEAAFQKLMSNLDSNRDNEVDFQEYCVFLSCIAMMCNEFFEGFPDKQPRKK
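System – human S100A4 monomer protein, biochemical binding assay · Buffer or medium – Calcium-containing HEPES buffer, pH 7.2 · Timing – 5 min between mix addition and reading · Also added – TAMRA-labelled myosin IIA heavy-chain peptide probe, 5 nM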
MLL AF4-AF9 inh: inhibitors of human MLL-AF4/AF9 interaction; AlphaScreen, biotin-AF4 peptide binding to FLAG-AF9; inhibition, % at 10 µM; actives 0.47% (n = 350,000); AID 651704;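 active means every replicate reaching a set inhibition limit, whatever the replicate mean, cut at about 25% in these data; inconclusive means mean inhibition reaches that limit but some replicates miss it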;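 further: 0% = plate neutral control median and 100% = total signal loss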
INS-1E GSIS act: primary screen for activators of insulin secretion dependent on glucose, INS-1E cells, GLuc reporter luminescence | INS-1E GLuc reporter insulin secretion, 2-3 h | activation, % at 16.6 µM | actives 0.61% (n = 370,000);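 active means lowest replicate activation of at least 40%, so every replicate reaches that level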;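 further: 0% = median of neutral control wells and 100% = median of IBMX positive control wells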
ERAP1 inh: ERAP1 (human) enzyme inhibition | Q9NZ08 | recombinant ERAP1, Leu-AMC fluorescence, 60 min | inhibition, % at 10.7 µM | actives 0.15% (n = 340,000);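 active means mean replicate inhibition of at least 30%, or all replicates individually reaching that 30% level; inactive means mean below 30% and not every replicate reaching it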;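 further: 0% = neutral control wells and 100% = L-leucinethiol positive control wells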
* hit, by the source's call; u = inconclusive; x = no result shown; ! = not active in a repeat.

SMILES | RAD52 anneal inh | S100A4 MyoIIA | MLL AF4-AF9 inh | INS-1E GSIS act | ERAP1 inh
CC(=O)N1CC(=O)N2[C@H](CO)[C@@H](c3ccc(-c4ccccc4)cc3)[C@@H]2C1 | x | x | x | 2 | x
CNc1nc(SCc2ccccc2)nc(N2CCOCC2)n1 | x | x | x | 50* | x
O=c1[nH]c(=S)[nH]c2sccc12 | -16 | 6 | -7 | 6 | 50*
COc1ccccc1CN1CC2(C1)[C@@H](c1ccccc1)[C@@H](CO)N2Cc1ccccc1 | x | x | x | -5 | x
Cc1ccc(N2CC(c3nc4ccccc4n3C)CC2=O)cc1C (stereo not given) | -7 | 5 | -4 | x | 1
O=C(Cc1cccnc1)N1CC(=O)N2[C@H](CO)[C@@H](c3ccc(-c4cccc(F)c4)cc3)[C@H]2C1 | x | x | x | -7 | x
CCOc1nc(-c2ccccc2)c2cc(Br)ccc2n1 | -3 | 3 | 0 | 47* | -1
C[C@@H]1CN([C@H](C)CO)C(=O)Cc2cc(NC(=O)CCN3CCOCC3)ccc2O[C@@H]1CN(C)Cc1ccc2c(c1)OCO2 | -20 | 14 | 3 | 25 | -6
COc1cc(/C=C2/C(=O)CNC2=O)ccc1O | x | x | x | 13 | x
COc1ccc(N2CCN(C(c3cccs3)C(C)NC(=O)C(=O)N3CCOCC3)CC2)cc1 (stereo not given) | -3 | 2 | 0 | 79* | 1
COc1ccc(CN2CC3(CN(C(=O)c4ccccc4)C3)c3c([nH]c4cc(OC)ccc34)[C@H]2CO)cc1 | 0 | 73* | -2 | 43 | 1
N#Cc1c(-c2ccc(Br)cc2)cc(-c2cccnc2)nc1N | x | x | x | -1 | x
Cn1nc(NC(=O)C(F)(F)F)c2ncc(-c3ccccc3)nc21 | -2 | -2 | 0 | x | -7
CC/C(O)=C1\C(=O)CC(C)(C)CC1=Nc1ccccc1C | x | x | x | 73* | x
CNc1nc(Nc2ccc(Br)cc2)nc(N)c1[N+](=O)[O-] | x | x | x | 50* | x
C[C@@H]1CN([C@H](C)CO)C(=O)c2cc(-c3ccncc3)cnc2O[C@@H]1CN(C)C(=O)c1cccc(F)c1 | -3 | 1 | -1 | -8 | -1
CCc1ccc(/C=C2\SC(=S)N(CCCC(=O)Nc3nccs3)C2=O)cc1 | x | x | x | 121* | x
O=S(=O)(c1cccc(F)c1)N1[C@@H]2CNC[C@H]1C2c1ccc(-c2ccc(F)cc2)cc1 (stereo not given in full) | -45 | -5 | 1 | 11 | -2
NCCCC[C@H](N)c1nnc([C@H](CCC(=O)O)NC(=O)C2CCNCC2)o1 | 4 | 3 | 28* | 13 | 4
C[C@H]1CCCCO[C@@H](CN(C)S(=O)(=O)c2cccs2)[C@@H](C)CN([C@@H](C)CO)C(=O)c2cc(NS(=O)(=O)c3cn(C)cn3)ccc2O1 | 109* | -8 | -1 | 6 | 3
COc1cc2ccc(C(C)=O)cc2cc1OC | -8 | -8 | -4 | 48* | -5
COc1ccc(-c2ccc(SCc3ccccn3)nn2)cc1OC | 0 | 0 | -1 | 83* | 0
COc1ccc2c3c(n(C)c2c1)[C@H](CO)NCC31CCN(Cc2ccccc2F)CC1 | x | x | 13 | 1 | x
COC(=O)/C=C1\OCc2cc(OC)c(OC)cc21 | 2 | -8 | x | 55* | -2
OCCC1CN(Cc2ccc3c(c2)CCO3)CCN1Cc1ccc(F)cc1 (stereo not given) | -25 | 74* | 3 | -4 | 3
SMILES | RAD52 anneal inh | S100A4 MyoIIA | MLL AF4-AF9 inh | INS-1E GSIS act | ERAP1 inh
C=CCn1c(SCC(=O)c2c(N)n(C)c(=O)n(C)c2=O)nc2sc(C)c(C)c2c1=O | x | x | x | 309* | x
CCOC(=O)c1cnc2c(cnn2C)c1Oc1ccc(OC)cc1 | -24 | -6 | 0 | 62* | 6
COc1ccc(-c2cc(C(F)(F)F)n3nc(C(N)=O)cc3n2)cc1 | -51 | -19 | -1 | 10 | 3
COc1cccc(CNc2nc3cc(-c4cccc(OC)c4)sc3c(=O)n2C)c1 | -13 | 6 | -2 | -1 | 0
C[C@@H]1CCCCO[C@@H](CN(C)Cc2ccncc2)[C@@H](C)CN([C@H](C)CO)C(=O)c2cc(NC(=O)c3ccncc3)ccc2O1 | 8 | 1 | -1 | 10 | 2
COc1ccc(NC(=O)c2ccc(-n3cnnn3)cc2)c([N+](=O)[O-])c1 | -21 | -4 | 26* | 14 | 3
C[C@H](NC(=O)C[C@H]1CC[C@H](NC(=O)C2CCOCC2)[C@@H](CO)O1)c1ccccc1 | 8 | 9 | 2 | 8 | 0
COc1ccc(CSc2ncn[nH]2)cc1[N+](=O)[O-] | x | x | x | 61* | x
CCS(=O)(=O)N1CCCCN2[C@@H](CO)[C@@H](c3ccc(C#CC(C)(C)O)cc3)[C@@H]2C1 | -8 | -6 | -7 | -9 | 2
CN(c1ccc(C(=O)N2CCN(Cc3ccc4c(c3)OCO4)CC2)cc1)S(=O)(=O)c1ccccc1 | x | x | x | -27 | x
C[C@H]1CN([C@@H](C)CO)C(=O)Cc2cc(NC(=O)CCC(F)(F)F)ccc2O[C@H]1CN(C)Cc1ccc2c(c1)OCO2 | 4 | 4 | -3 | 8 | -3
C[C@@H]1CCCCO[C@H](CN(C)C(=O)Nc2cccc3ccccc23)[C@H](C)CN([C@@H](C)CO)C(=O)c2cc(NS(=O)(=O)c3ccc(Cl)cc3)ccc2O1 | -31 | 5 | -4 | 8 | -1
CC1Cc2ccccc2N1C(=S)NC(=O)c1cccc(Br)c1 (stereo not given) | x | x | x | 51* | x
CCCCCn1c(SCCOCC)nc2c1c(=O)[nH]c(=O)n2C | -13 | 5 | -2 | x | 17
COCC#Cc1cnc2c(c1)C(=O)N([C@@H](C)CO)C[C@@H](C)[C@@H](CN(C)S(=O)(=O)c1ccccc1)O2 | 3 | -1 | -1 | -9 | 3
CCN1C(=O)C(CC(=O)Nc2ccc(OC)cc2)N(CCCN2CCN(c3ccc(OC)cc3)CC2)C1=S (stereo not given) | -21 | 2 | 28* | -18 | -4
COc1ccc(CN2C(=O)c3ccccc3C2C(=O)NCC2CCCO2)c(OC)c1 (stereo not given) | x | x | x | -6 | x
O=C(NCc1ccccn1)[C@@H]1[C@@H](CO)[C@@H]2Cn3c(cccc3=O)[C@H]1N2CC1CCCCC1 | 57* | 4 | 0 | 30 | -2
COc1ccc2nc(C)cc(Nc3ccc(C)cc3)c2c1 | 36 | 0 | 1 | 7 | 1
Cc1ccccc1-c1ccc(C2[C@@H]3CN(C(=O)Cc4ccncc4)C[C@H]2N3)cc1 (stereo not given in full) | x | x | x | -9 | x
